Data set [1] is described as follows: Inhibition of elastase (unknown origin) at 1.25 uM by fluorescence microtiter plate method relative to control. The conditions noted are these: Homo sapiens. Put shortly:
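Single-concentration screen: elastin substrate and elastase were incubated with test compounds at 1.25 μM in the EnzChek fluorescence elastase format (40 min, rt). Activity was read against controls, with three repeats.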

Data set [2] concerns Mus musculus. Nature of the data set: Antiinflammatory activity against bleomycin-induced acute lung injury C57BL/6 mouse model assessed as reduction in pathological changes in lung at 30 mg/kg, ip administered for upto 5 days by HE-staining based assay. The following applies: time day <=5. In kind it is functional, organism-based. The essentials: (§1)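 Male C57BL/6J mice, 8 weeks old, n = 8 per group, anaesthetised with chloral hydrate. ALI was induced by intratracheal BLM 4 mg/kg in 0.1 mL saline; controls received saline. Drug was given at 30 mg/kg ip daily for up to 5 days in 10% DMSO/90% saline (vehicle alone for controls), with sacrifice on day 6. Right lungs were formalin-fixed, sectioned at 4 μm and HE-stained. A histologist scored three images per lung blind; dead animals were excluded.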

The test system of data set [3] is Mus musculus. Nature of the data set: Antiinflammatory activity against bleomycin-induced acute lung injury C57BL/6 mouse model assessed as fold reduction in lung edema by measuring thickness of the alveolar deterioration at 30 mg/kg, ip administered for upto 5 days by HE-staining relative to control. The following applies: time day <=5. It is filed as functional. The essentials:
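Male C57BL/6J mice, 8 weeks old, n = 8/group. ALI induced by intratracheal BLM (4 mg/kg, in 0.1 mL saline) under chloral hydrate anaesthesia; sham controls got saline. Drug given ip at 30 mg/kg in 10% DMSO/90% saline daily for up to 5 days. Sacrifice on day 6; right lung formalin-fixed, 4 μm HE sections, three images per lung, blinded histologist scoring; dead animals excluded.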

A short description of data set [4]: Inhibition of elastase (unknown origin). Set-up: species or system Homo sapiens. The essentials: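 EnzChek kit, DQ elastin substrate 25 μg/mL with porcine pancreatic elastase 0.4 U/mL or human neutrophil elastase 0.2 U/mL. Increasing inhibitor concentrations, 40 min at room temperature in the dark. Fluorescence read at ex 485/em 535 nm. Three repeats; paired Student's t test against controls.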

For data set [5], the system named is Mus musculus. Nature of the data set: Antiinflammatory activity against bleomycin-induced acute lung injury C57BL/6 mouse model assessed as reduction in inflammatory cell infiltration in lung at 30 mg/kg, ip administered for upto 5 days by HE-staining based assay. It is filed as functional, organism-based. The following applies: time day <=5. Put shortly:
as §1

For data set [6], the system named is Mus musculus. The data set can be described thus: Antiinflammatory activity against bleomycin-induced acute lung injury C57BL/6 mouse model assessed as reduction in lung edema by measuring reduction in lung wet/dry ratio at 30 mg/kg, ip administered for upto 5 days relative to control. The conditions noted are these: time day <=5. In kind it is functional, organism-based. Put shortly: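 Same BLM model: C57BL/6J males, intratracheal BLM 4 mg/kg, then 30 mg/kg ip daily up to 5 days in 10% DMSO/90% saline, sacrifice day 6, n = 8 per group. Left lungs were weighed immediately, dried at 78 °C for 48 h to stable weight and reweighed to give the wet/dry ratio. Dead animals were excluded.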

Data set [7] is described as follows: Inhibition of porcine pancreatic elastase incubated for 40 mins in presence of DQ elastin substrate by fluorescence multiwell plate reader. Set-up: species or system Sus scrofa. Put shortly: (§2)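 Fluorescence elastase assay with DQ elastin substrate at 25 μg/mL and either porcine pancreatic elastase at 0.4 U/mL or human neutrophil elastase at 0.2 U/mL. Enzyme, substrate and increasing inhibitor concentrations were incubated 40 min at rt in the dark, then read at ex 485/em 535 nm. Each experiment was run three times; paired Student's t test against controls.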

The nature of data set [8]: Cytotoxicity against human 293T/ACE2 cells assessed as reduction in cell viability upto 100 uM incubated for 24 hrs by CCK-8 assay. It is filed as toxicity, cell-based. The following applies: 293t/ace2, 24 h. The essentials:
(§3)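 Cells (ACE2-overexpressing 293T stable line or BEAS-2B lung epithelial) were seeded at 1 × 10^4 per well and left about 12 h to adhere. They were exposed to graded compound concentrations for 24 h. CCK-8 was added and incubated 2 h at 37 °C, then OD450 read. Viability was expressed as percentage; IC50 was computed.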
For orientation: Tetrazolium dyes change colour on reduction, which living cells bring about.

In data set [9] the test system is BEAS-2B. Nature of the data set: Cytotoxicity against human BEAS-2B cells assessed as reduction in cell viability upto 100 uM incubated for 24 hrs by CCK-8 assay. In kind it is toxicity, cell-based. The essentials: as §3
The target in data set [10] is T1, Neutrophil elastase (Homo sapiens, UniProt P08246).
T1 sequence (P08246 whole entry): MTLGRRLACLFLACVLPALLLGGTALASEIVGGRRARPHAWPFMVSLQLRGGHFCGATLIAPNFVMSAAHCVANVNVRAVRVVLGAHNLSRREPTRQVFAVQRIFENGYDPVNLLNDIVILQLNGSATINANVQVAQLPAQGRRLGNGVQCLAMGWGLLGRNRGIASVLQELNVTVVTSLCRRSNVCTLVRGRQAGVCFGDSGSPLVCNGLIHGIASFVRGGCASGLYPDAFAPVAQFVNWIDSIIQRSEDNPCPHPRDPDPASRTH
The data set can be described thus: Inhibition of human neutrophil elastase incubated for 40 mins in presence of DQ elastin by fluorescence microtiter plate method.

The target in data set [11] is T1, Neutrophil elastase. The data set can be described thus: Inhibition of human neutrophil elastase. The essentials: as §2
The species named for data set [12] is Homo sapiens. Nature of the data set: Inhibition of elastase (unknown origin) at 2.5 uM by fluorescence microtiter plate method relative to control. The essentials:
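Elastin substrate plus elastase incubated with a single inhibitor level (reference inhibitor MeOSu-AAPV-CMK at 2.5 μM, others at 1.25 μM). EnzChek DQ elastin fluorescence, ex 485/em 535 nm, 40 min at room temperature. Three repeats.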

What is called inhibition is the relative decrease from the control value, in per cent. Read a high inhibition as strong suppression. A word on the IC50: it is the midpoint of a concentration-inhibition curve.

Values joined by “and” are separate entries in the source; they are usually repeats but may differ in a detail not shown here. Equal values may be shown once. Active and inactive are the calls of the source. The rule behind the calls is not given here. *1 amine or outer side, *2 acyl side, *3 side chain or, on linkers, in order; H or OH if unused. Where a SMILES comes first, the peptide text is derived from it. Bridges are numbered along the chain shown (N, C = ends). [ ]: non-standard residue; d: D form. The star is where a group is joined. X2 = O=C(/C=C/c1csc([C@H](Cc2ccc(O)cc2)N[*:1])n1)[*:2]; X1 = CC[C@H](C)[C@H](N[*:1])C(=O)C(=O)[*:2]; X3 = CC[C@H](C)[C@H](N[*:1])C(O)C(=O)[*:2]; Benzoyl(4-OH) = O=C(c1ccc(O)cc1)*; Cya = N[C@@H](CS(=O)(=O)O)C(=O)O; MeOSuc = COC(=O)CCC(=O)*; Nva = CCC[C@H](N)C(=O)O; Dap = NC[C@H](N)C(=O)O; CH2Cl = ClC*

`CCC[C@@H]1NC(=O)[C@@H](NC(=O)[C@H](C)NC(=O)CNC(=O)c2ccc(O[Si](C)(C)C(C)(C)C)cc2)CNC(=O)[C@H](CS(=O)(=O)O)NC(=O)/C=C/c2csc(n2)[C@H](Cc2ccc(O[Si](C)(C)C(C)(C)C)cc2)NC(=O)C(=O)[C@H]([C@@H](C)CC)NC1=O`: the inhibition in data set [1] amounted to 46.6%.

Turning to `CC(C)(C)C(=O)Oc1ccc(S(=O)(=O)Nc2ccccc2C(=O)NCC(=O)O)cc1`, the outcome in data set [2], in data set [5] and in data set [6] was Active. For the same compound, the “fold change (FC)” value in [3] is 1. Moreover, the results for the IC50 in data set [4] and in [7] were 44 nM and 2960 nM, respectively.

In the case of `CCC[C@@H]1NC(=O)[C@@H](NC(=O)[C@H](C)NC(=O)CNC(=O)c2ccc(O)cc2)CNC(=O)[C@H](CS(=O)(=O)[O-])NC(=O)/C=C/c2csc(n2)[C@H](Cc2ccc(O)cc2)NC(=O)C(=O)[C@H]([C@@H](C)CC)NC1=O.[Na+]` ({Benzoyl(4-OH)}-GA[Dap][Nva][X1][X2][Cya]; lactam 3-C), the Activity result in data set [8] and in data set [9] was “Non-Toxic” each time. The result in [2], in data set [5] and in [6] was Active. The “fold change (FC)” value in data set [3] was found to be 1. In addition, the figures for the 50% inhibitory concentration (IC50) in [10], in [11] and in data set [7] were 321 nM, 0.034 nM and 114 nM, respectively. For the same compound, the inhibition in data set [1] is 3.6% and 3.8%.

The compound `CCC[C@@H]1NC(=O)[C@@H](NC(=O)[C@H](C)NC(=O)CNC(=O)c2ccc(O)cc2)CNC(=O)[C@H](CS(=O)(=O)O)NC(=O)/C=C/c2csc(n2)[C@H](Cc2ccc(O)cc2)NC(=O)C(O)[C@H]([C@@H](C)CC)NC1=O` (some centres undefined) ({Benzoyl(4-OH)}-GA[Dap][Nva][X3][X2][Cya]; lactam 3-C) had an inhibition in data set [1] of 94%.

`COC(=O)CCC(=O)N[C@@H](C)C(=O)N[C@@H](C)C(=O)N1CCC[C@H]1C(=O)N[C@H](C(=O)CCl)C(C)C` (MeOSuc-AAPV-CH2Cl) had an inhibition in data set [12] of 23.2%.

These data come from ChEMBL document CHEMBL5038647, “Elastase Inhibitor Cyclotheonellazole A: Total Synthesis and In Vivo Biological Evaluation for Acute Lung Injury” (J Med Chem, 2022).
